Bioassay records deposited in PubChem BioAssay by The Scripps Research Institute Molecular Screening Center.
m5-HT2A agonist: agonists of mouse serotonin 5-HT2A receptor (HTR2A) | P35363 | 0.66% of 360,000 active | CHO-K1 mHTR2A beta-arrestin complementation, luminescence; percent of 30 µM serotonin response | activation, % at 7.6 µM | AID 624169;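 active = activation above a run cutoff, the mean activation of all tested compounds plus 3 SD, cut at about 14% in these data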;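 note: 0% = plate median of compound wells and 100% = 30 µM serotonin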
MC4R ag barr: activates human MC4R beta-arrestin recruitment | 0.98% of 360,000 active | activation, % at 8.9 µM | U2OS MC4R beta-arrestin complementation, luminescence; percent of melanotan II response, DMSO zero;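 active = activation above a per-plate cutoff, the mean activation of sample wells on that plate plus 3 SD, cut at about 8% in these data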
Target sequence (P32245 whole entry, looked up): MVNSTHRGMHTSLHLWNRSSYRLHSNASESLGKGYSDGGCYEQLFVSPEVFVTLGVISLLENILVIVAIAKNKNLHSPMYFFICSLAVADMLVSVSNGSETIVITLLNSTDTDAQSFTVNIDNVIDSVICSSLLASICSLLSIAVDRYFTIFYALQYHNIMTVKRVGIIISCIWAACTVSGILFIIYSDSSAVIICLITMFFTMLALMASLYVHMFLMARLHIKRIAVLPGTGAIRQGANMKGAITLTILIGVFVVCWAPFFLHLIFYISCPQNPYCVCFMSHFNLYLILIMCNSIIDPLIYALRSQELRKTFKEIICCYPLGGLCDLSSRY
AHR act: activates the human aryl hydrocarbon receptor; AHR-responsive luciferase reporter cells, luminescence; activation, % at 5 µM; 2.5% of 320,000 active; AID 2796; in the data active = activation above about 47%;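 note: 0% = vehicle wells and 100% = reference agonist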
MC4R antag cAMP: blocks human MC4R cAMP signaling; P32245; MC4R-expressing cells, MTII-stimulated cAMP, LANCE TR-FRET; inhibition, % at 6.5 µM; 0.48% of 360,000 active;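 active = inhibition above its plate's cutoff, the mean of tested wells on that plate plus 3 SD, cut at about 29% in these data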;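 note: 0% = Melanotan II alone and 100% = Melanotan II plus saturating MCL0020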
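system = U2OS cells with stable human MC4R expression | also added = Melanotan II challenge after compound preincubation | dosing = one concentration, 6.5 µM nominal | incubation = compound 30 min, challenge 1 h, detection 1 h | measured by = TR-FRET with Eu-cAMP and labeled anti-cAMP, 671 nm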
FXN GAA850 act: increases GAA850 frataxin promoter reporter activity. HEK293 lucGAA850 FXN promoter luciferase reporter, 24 h; percent of 10 µM SAHA response. activation, % at 6 µM. 0.56% of 360,000 active. AID 540364;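 active = activation above the average of all compounds screened plus 3 SD, cutoff fixed separately per campaign, cut at about 7.5% in these data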;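 note: 0% = DMSO wells and 100% = 10 µM SAHA wells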
MC4R barr conf: human MC4R beta-arrestin agonism confirmation | 31% of 2,400 active | U2OS MC4R beta-arrestin recruitment, luminescence; scaled DMSO 0%, Melanotan II 100% | shares compounds with MC4R ag barr | AID 602192 | activation, % at 8.9 µM;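 active = mean activation across replicates above the hit cutoff set in the earlier primary screen, cut at about 8% in these data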
MOR DOR agonist: counter-screen for MC4R agonists: agonists of mu-delta opioid heterodimer. shares compounds with MC4R ag barr. U2OS PathHunter beta-arrestin, beta-gal luminescence; percent of deltorphin B response, DMSO zero. activation, % at 9.2 µM. 5.8% of 2,400 active. AID 602194;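 active = mean activation across replicates exceeds the hit threshold derived in the earlier primary screen, cut at about 18% in these data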;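 note: 100% = deltorphin B at 0.9 µM final and 0% = DMSO alone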
* hit, by the source's call; . = no result given. Compounds with a hit are over-represented: about 4.7% of the library has one in this group of screens.

SMILES	m5-HT2A agonist	MC4R ag barr	AHR act	MC4R antag cAMP	FXN GAA850 act	MC4R barr conf	MOR DOR agonist
CCOC(=O)c1c(C)[nH]c(C(=O)COC(=O)c2cc(C)oc2C)c1C	3	19*	2	-9	1	9.9*	5
COc1cc(C(=S)N2CCCCC2)ccc1OCC(=O)Nc1ccccc1Cl	3	0	-13	12	1	.	.
O=C(c1ccc(Cl)cc1)N1CCc2c([nH]c3ccccc23)C1C(F)(F)F (stereo not drawn)	5	9.8*	9	17	-1	1	8
CCc1cccc(NC(=O)Cn2c(=O)c3cccn3c3ccccc32)c1	3	11*	4	-3	2	5	8
O=C(NC(=S)N1CCCc2ccccc21)c1ccccc1	0	0	32	9	5	.	.
CCC(C)c1ccc(NC(=S)NC2CCN(Cc3ccccc3)CC2)cc1 (stereo not drawn)	-6	15*	1	13	-1	22*	14
COc1ccc(-n2cccc2/C=C2/NC(=O)N(c3cccc(Cl)c3)C2=O)cc1	-1	14*	36	2	2	2	2
CCSC1=C(C#N)C(c2ccc3c(c2)OCO3)C2=C(CCCC2=O)N1 (stereo not drawn)	-2	-2	1	2	3	.	.
COc1ccc(OC)c2[nH]c(=O)c(CCNC(C)=O)cc12	4	2	2	16	-2	.	.
Cc1c(Cl)cccc1NC(=O)CNc1cccc(C(F)(F)F)c1	-4	0	1	15	-2	.	.
c1ccc(COC2CCCN(Cc3nc(Cc4ccccc4)no3)C2)cc1 (stereo not drawn)	-3	9.9*	3	5	-2	1	4
COc1ccc(CCNC(=O)CCSc2nc(-c3ccco3)cc(C(F)(F)F)n2)cc1	2	18*	0	-1	2	-1	2
c1csc(-c2nc3ccccc3[nH]2)c1	4	-1	44	3	3	.	.
O=C(NC1CCCCC1)C(c1cccs1)N(C(=O)C(F)(F)F)c1ccccc1 (stereo not drawn)	3	27*	7	4	0	5	7
O=S(=O)(NCC1CCCO1)c1ccc(S(=O)(=O)N(Cc2ccc(F)cc2)C2CCCCC2)cc1 (stereo not drawn)	0	10*	-2	18	1	2	6
COc1ccc(OC)c(CCNC(=O)Cc2ccc(NC3=NC4CS(=O)(=O)CC4S3)cc2)c1 (stereo not drawn)	0	1	0	13	-1	.	.
CC/C(=N\NC(=O)C1CCCC1)c1cccc(Br)c1	-3	-4	.	9	1	.	.
Cc1ccc(NC(=O)c2ccco2)c(NC(=O)c2ccccc2C)c1	2	-1	45	15	-4	.	.
C=CCc1cc(/C=N\NC(=O)CSc2nnc(CCCc3ccc(OC)c(C)c3)o2)cc(OC)c1O	0	23*	10	4	1	0	4
O=C(Cc1cccc2ccccc12)N/N=C/c1ccc(Sc2cccc3cccnc23)o1	.	.	4	.	.	.	.
CCOc1ccc(C(=O)Nc2ccc(N3CCN(C(=O)c4ccco4)CC3)cc2)cc1Br	11	14*	.	1	2	3	4
COc1ccc(/C=N\NC(=O)c2cc(OCC(F)(F)F)ccc2OCC(F)(F)F)cc1	3	11*	15	-1	-4	6	7
CC1=C(C(=O)N2CCCCCC2)CC(CC(=O)NC2CCCC2)C(=O)N1Cc1ccccc1 (stereo not drawn)	12	.	.	.	.	.	.
COC(=O)[C@@]1(C(C)C)N=C(c2cc(OC)c(OC)c(OC)c2)[C@]2(O1)C(=O)Nc1ccccc12	-3	.	.	.	.	.	.
Cc1ccc(C2=Nc3ccccc3N=C(c3ccco3)C2)c(O)c1	0	17*	10	7	0	4	3
S=C(Nc1ccccc1)Nc1ccc(Br)cn1	-4	11*	38	0	1	3	6
